ChEMBL document CHEMBL1127821 (J Med Chem, 1994)

Legend:
[1] = biological target: Sodium-dependent serotonin transporter (Rattus norvegicus, UniProt P31652); assay: Inhibition of [3H]paroxetine binding to serotonin transport sites in rat frontal cortex membranes.; assay type: cell membranes, Membrane
Method in brief: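 Frontal cortex from male Sprague-Dawley rats, homogenized in 50 mM Tris-HCl/120 mM NaCl/5 mM KCl pH 7.4 and washed twice at 48000g. […] Filtered on GF/B presoaked in 0.05% polyethyleneimine. Nonspecific binding with 10 μM fluoxetine.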

[2] = biological target: T1, Sodium-dependent dopamine transporter (Rattus norvegicus, UniProt P23977); assay: Inhibition of [125I]RTI-55 binding to dopamine transport sites in rat striatal membranes.; assay type: cell membranes, Membrane
T1 sequence (P23977 whole entry): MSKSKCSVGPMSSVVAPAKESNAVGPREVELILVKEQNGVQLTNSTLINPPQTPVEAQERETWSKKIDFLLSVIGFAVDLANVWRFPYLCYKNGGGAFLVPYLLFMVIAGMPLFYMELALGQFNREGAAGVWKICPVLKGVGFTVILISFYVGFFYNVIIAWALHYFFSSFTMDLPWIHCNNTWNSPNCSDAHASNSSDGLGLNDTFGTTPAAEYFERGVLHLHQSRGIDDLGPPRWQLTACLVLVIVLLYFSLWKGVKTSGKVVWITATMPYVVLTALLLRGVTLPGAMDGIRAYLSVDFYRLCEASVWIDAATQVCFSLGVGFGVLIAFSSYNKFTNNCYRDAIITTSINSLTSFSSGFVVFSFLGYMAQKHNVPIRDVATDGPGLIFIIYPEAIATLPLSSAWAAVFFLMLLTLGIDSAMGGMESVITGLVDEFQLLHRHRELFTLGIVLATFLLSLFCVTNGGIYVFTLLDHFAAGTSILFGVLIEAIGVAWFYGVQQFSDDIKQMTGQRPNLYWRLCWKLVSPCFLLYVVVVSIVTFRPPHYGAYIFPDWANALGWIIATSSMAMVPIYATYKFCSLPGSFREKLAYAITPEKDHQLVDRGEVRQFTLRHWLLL

[3] = biological target: T1, Sodium-dependent dopamine transporter; assay: The potency of the [125I]RTI-55 for Dopamine transporter site

Chain of Sodium-dependent serotonin transporter (P31652 whole entry): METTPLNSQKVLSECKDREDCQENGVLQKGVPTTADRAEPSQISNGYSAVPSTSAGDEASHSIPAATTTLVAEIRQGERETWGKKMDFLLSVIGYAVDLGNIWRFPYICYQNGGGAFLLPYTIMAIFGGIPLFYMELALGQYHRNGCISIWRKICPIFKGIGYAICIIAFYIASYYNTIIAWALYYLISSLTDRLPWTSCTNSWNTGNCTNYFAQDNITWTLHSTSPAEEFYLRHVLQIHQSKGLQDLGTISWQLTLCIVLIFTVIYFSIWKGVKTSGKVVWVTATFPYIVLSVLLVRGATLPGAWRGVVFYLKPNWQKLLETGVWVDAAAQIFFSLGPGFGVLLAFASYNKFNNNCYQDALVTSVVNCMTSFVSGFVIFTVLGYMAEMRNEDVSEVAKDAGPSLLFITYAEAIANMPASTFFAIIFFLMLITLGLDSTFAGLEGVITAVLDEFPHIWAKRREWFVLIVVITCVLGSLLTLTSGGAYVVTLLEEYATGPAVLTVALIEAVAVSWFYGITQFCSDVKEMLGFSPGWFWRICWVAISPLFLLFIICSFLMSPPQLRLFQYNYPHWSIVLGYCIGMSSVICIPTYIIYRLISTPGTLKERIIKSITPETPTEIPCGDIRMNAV

Which results are given for CCC(=O)C1C(c2ccc(C(C)(C)C)cc2)CC2CCC1N2C (stereo unspecified)?
Ki [1]: 1770 nM; IC50 [2]: 2120 nM

With CCC(=O)C1C(c2ccc(-c3ccccc3)cc2)CC2CCC1N2C (stereo unspecified) as the compound, how does the Ki [1] read?
Its Ki is 4.31 nM.

And the IC50 [2]?
The IC50 was 2.29 nM.

Which results are given for CC(=O)C1C(c2ccc(F)cc2)CC2CCC1N2C (stereo unspecified)?
Ki [1]: 857 nM; IC50 [2]: 70.8 nM

For CC(=O)C1C(c2ccc3ccccc3c2)CC2CCC1N2C (stereo unspecified), which Ki [1] is on record?
The Ki was 1.06 nM.

What about the IC50 [2] of the same compound?
The IC50 was 0.28 nM.

What does the source list for CC(=O)C1C(c2ccc(C)cc2)CC2CCC1N2C (stereo unspecified)?
Ki [1]: 122 nM; IC50 [2]: 9.8 nM

For CCC(=O)C1C(c2ccc(F)cc2)CC2CCC1N2C (stereo unspecified), which Ki [1] is on record?
Its Ki is 630 nM.

And the IC50 [2]?
Its IC50 is 15.3 nM.

For CC(=O)C1C(c2cccc3ccccc23)CC2CCC1N2C (stereo unspecified), which Ki [1] is on record?
Its Ki is 25.6 nM.

Which Kd [3] does the source give for CCOC(=O)C1C(c2ccc(I)cc2)CC2CCC1N2C (stereo unspecified) here?
The Kd was 1 nM.

With CCC(=O)C1C(c2ccccc2)CC2CCC1N2C (stereo unspecified) as the compound, how does the Ki [1] read?
The Ki was 1010 nM.

Which results are given for CCc1ccc(C2CC3CCC(C2C(C)=O)N3C)cc1 (stereo unspecified)?
Ki [1]: 78.2 nM; IC50 [2]: 152 nM

For CCC(=O)C1C(c2ccccc2C)CC2CCC1N2C (stereo unspecified), which Ki [1] is on record?
Its Ki is > 10000 nM.

And the IC50 [2]?
Its IC50 is 1290 nM.

Which results are given for CCC(=O)C1C(c2ccc(C(C)C)cc2)CC2CCC1N2C (stereo unspecified)?
Ki [1]: 35.8 nM; IC50 [2]: 436 nM

Which Ki [1] does the source give for CCC(=O)C1C(c2cccc3ccccc23)CC2CCC1N2C (stereo unspecified) here?
Its Ki is 20.9 nM.

And the IC50 [2]?
The IC50 was 5.34 nM.

What does the source list for CCC(=O)C1C(C2CCCCC2)CC2CCC1N2C (stereo unspecified)?
Ki [1]: > 10000 nM; IC50 [2]: 4610 nM

CCC(=O)C1C(CC)CC2CCC1N2C (stereo unspecified) was tested. Which Ki [1] did it give?
Its Ki is > 10000 nM.

And the IC50 [2]?
Its IC50 is > 50000 nM.

CC(=O)C1C(c2ccccc2)CC2CCC1N2C (stereo unspecified) was tested. Which Ki [1] did it give?
Its Ki is 1360 nM.

And the IC50 [2]?
Its IC50 is 114 nM.

Which Ki [1] does the source give for CCC(=O)C1C(c2ccc(C)cc2)CC2CCC1N2C (single isomer, unassigned; (+)) here?
Its Ki is 74 nM.

What about the IC50 [2] of the same compound?
Its IC50 is 4.21 nM.

CCC(=O)C1C(c2ccc(C)cc2)CC2CCC1N2C (single isomer, unassigned; (-)) was tested. Which Ki [1] did it give?
The Ki was > 10000 nM.

What about the IC50 [2] of the same compound?
Its IC50 is 1340 nM.

For CCC(=O)C1C(c2ccc3ccccc3c2)CC2CCC1N2C (single isomer, unassigned; (-)), which Ki [1] is on record?
Its Ki is 484 nM.

And the IC50 [2]?
Its IC50 is 113 nM.

For CCC(=O)C1C(c2ccc(C)cc2)CC2CCC1N2C (stereo in doubt; 12a), which Ki [1] is on record?
The Ki was 131 nM.

What about the IC50 [2] of the same compound?
Its IC50 is 8.2 nM.

Which results are given for CCC(=O)C1C(c2ccc3ccccc3c2)CC2CCC1N2C (stereo in doubt; 21a)?
Ki [1]: 0.394 nM; IC50 [2]: 0.115 nM

What does the source list for CCC(=O)C1C(c2ccc3ccccc3c2)CC2CCC1N2C (stereo in doubt; (+)-21a)?
Ki [1]: 0.121 nM; IC50 [2]: 0.043 nM
